MPTP inh – mitochondrial permeability transition pore inhibitors, primary screen, biochemical, isolated mouse mitochondria, absorbance | Ca2+ swelling absorbance, 30 min | hit rate 1.4% among 360,000 | inhibition, % at 10 µM;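 active means inhibition of 50% or more, scaled per plate between neutral and stimulator controls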;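 further: 0% = DMSO wells given calcium and 100% = 1 mM EGTA wells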
T cell modulator – modulators of CD8 T cell-vesicle binding, primary screen, mouse 2C CD8+ T cells, flow cytometry. hit rate 0.068% among 330,000. 2C CD8+ T cell-vesicle binding; stronger effect = lower value. response (vesicle binding), % at 7 µM;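 active means response, share of CD8 T cells binding vesicles, and their 90th percentile fluorescence all below set limits, cut at about 80% in these data, passing the limit was not always enough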;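 further: values below 100% mean blocked vesicle binding to the CD8+ T cells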
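Incubation: binding step 1.5 h, 37 °C, antibody labelling 20 min, ice; system: murine 2C transgenic CD8+ T lymphocytes; technique: cytometric PE anti-B7-1 and Alexa647 anti-CD8 signals after 1% paraformaldehyde fixation; also added: QL9-charged Drosophila Ld/ICAM-1/B7-1 vesicles; control set: naked versus QL9-loaded vesicles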
rCAG binder – binders of r(CAG) RNA repeats, primary screen, biochemical, fluorescence; r(CAG) RNA repeat, TO-PRO-1 dye displacement fluorescence; inhibition, % at 3 µM; hit rate 1.3% among 370,000;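 active means inhibition above the plate cutoff, the mean of all test compounds on that plate plus 3 SD, cut at about 35% in these data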;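 further: 0% = DMSO alone and 100% = 100 µM mitoxantrone as full dye displacement; higher means more dye released from RNA so lower well fluorescence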
V-ATPase pH – regulators of yeast V-ATPase proton pumping, primary screen, pHLuorin cytosolic pH fluorescence | AID 504577, 2011 | response, % at 10 µM | hit rate 0.37% among 350,000 | S. cerevisiae; in the data active means response mostly above about 7.3%, no sharp cut-off; inactive means mostly below about 5.4%; further: actives read high
Granule exo inh – LAMP-1 surface exposure blockers, TALL-104 cells – cell-based, flow cytometry, MLPCN library, primary screen | TALL-104 LAMP-1 surface exposure; cells stimulated with thapsigargin and PMA | inhibition, % at 10 µM | hit rate 0.66% among 360,000;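 active means inhibition above about 55%, limit read from the data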
B2AR ag – beta2AR agonists driving receptor internalization, primary screen, cell-based, FAP fluorogen, flow cytometry. hit rate 0.43% among 340,000. response, % (concentration not given with the values). Am2.2-beta2AR cells. Beta-2 adrenergic receptor (Homo sapiens), P07550;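 active means response above a set limit, near 3 SD of response in nonfluorescent compounds, cut at about 42% in these data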
Target sequence (P07550 whole entry, looked up): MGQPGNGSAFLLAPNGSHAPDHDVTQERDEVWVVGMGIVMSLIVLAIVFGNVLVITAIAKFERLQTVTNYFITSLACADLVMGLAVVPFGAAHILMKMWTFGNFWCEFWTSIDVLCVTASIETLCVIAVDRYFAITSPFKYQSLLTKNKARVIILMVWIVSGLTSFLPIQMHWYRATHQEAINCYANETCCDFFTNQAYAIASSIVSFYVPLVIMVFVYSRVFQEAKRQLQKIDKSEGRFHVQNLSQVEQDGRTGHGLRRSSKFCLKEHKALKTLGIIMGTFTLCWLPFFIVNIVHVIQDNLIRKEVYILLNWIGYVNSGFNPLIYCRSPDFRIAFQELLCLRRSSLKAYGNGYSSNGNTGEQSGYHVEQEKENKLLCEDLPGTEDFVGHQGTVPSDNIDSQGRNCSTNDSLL
rCAG bind conf – small molecules binding CAG repeat RNA – biochemical, fluorescence, confirmation | shares compounds with rCAG binder | inhibition, % at 3 µM | AID 652065, 2013 | hit rate 70% among 4,300 | r(CAG) RNA repeat, TO-PRO-1 dye displacement fluorescence;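 active means inhibition above a per-plate cutoff, the mean inhibition of sample wells plus 3 SD, cut at about 35% in these data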;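 further: loss of TO-PRO-1 fluorescence as compound displaces dye from 1x1 AA loop RNA; 0% = DMSO only wells and 100% = 100 µM mitoxantrone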
dCAG dye counter – displacement of TO-PRO-1 from CAG DNA duplex, counter-screen for rCAG RNA repeat binder project, biochemical, fluorescence, TO-PRO-1 dye, d(CAG) DNA oligo; shares compounds with rCAG binder; d(CAG) DNA oligo TO-PRO-1 dye displacement; inhibition, % at 3 µM; hit rate 94% among 4,300;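 active means inhibition above its plate's cutoff, the mean test-well inhibition plus 3 SD, cut at about 4.8% in these data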;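 further: 0% = DNA dye mix with DMSO and 100% = 100 µM mitoxantrone; hits displace the dye from DNA and so lower well fluorescence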
dCAG dye DR – inhibitors of DNA CAG/GTC TO-PRO-1 complex, dose response, counter-screen for rCAG RNA repeat binder project, biochemical, fluorescence, TO-PRO-1 dye | shares compounds with rCAG binder | DNA CAG/GTC duplex TO-PRO-1 dye displacement fluorescence | IC50, µM | hit rate 20% among 250 | AID 686960, 2013; in the data active means IC50 below about 10 µM
The depositor's hits bear a star. Sampled rows, rich in hits. Any-hit rate of the full collection: about 3.8%.

How did O=C1N2Cc3ccccc3C2CS(=O)(=O)N1Cc1ccccc1 (stereo not drawn) do in these assays?
rCAG binder: 3.9

What do the screens show for `Cc1cc(N2CCN(CC(C)(C)O)C[C@H]2C)ccc1N1CCN(Cc2ccccc2)[C@@H](C)C1`?
rCAG binder: 4.7

What do the screens show for `S=c1[nH]nc(-c2cccs2)n1/N=C/c1c(Cl)cccc1Cl`?
MPTP inh: -3.1; T cell modulator: 366.0; rCAG binder: 49.9*; V-ATPase pH: -0.3; Granule exo inh: 2.5; B2AR ag: -2.9; rCAG bind conf: 43.8*; dCAG dye counter: 10.3*

What do the screens show for `COC(=O)[C@]12C[C@H](CC(=O)N3CCOCC3)C(=O)N(Cc3ccco3)C1=C[C@H](C1CCCC1)O[C@@H]2C`?
rCAG binder: -0.6

What do the screens show for `CCCn1nc(NS(=O)(=O)c2cccc3nonc23)c2cc3cccc(C)c3nc21`?
MPTP inh: 3.3; T cell modulator: 507.6; rCAG binder: 85.2*; V-ATPase pH: 1.3; Granule exo inh: 16.7; B2AR ag: 12.2; rCAG bind conf: 77.6*; dCAG dye counter: 40.8*

Results for Cc1cc(Nc2ccc([N+](=O)[O-])cc2)c2ccccc2n1 ?
MPTP inh: 1.6; T cell modulator: 336.9; rCAG binder: -1.1; V-ATPase pH: -0.8; Granule exo inh: 40.5; B2AR ag: -0.6

What do the screens show for `Oc1c(Br)cc(Br)cc1/C=N/Nc1ccc(Cl)nn1`?
MPTP inh: 7.2; T cell modulator: 72.6; rCAG binder: 1.2; V-ATPase pH: -2.4; Granule exo inh: -5.3; B2AR ag: -9.0

Results for COc1ccc(NC(=O)CSc2sc3c(O)cc(=O)[nH]c3c2C#N)c(OC)c1 ?
MPTP inh: -0.4; T cell modulator: 196.1; rCAG binder: 62.6*; V-ATPase pH: 2.0; Granule exo inh: -4.4; B2AR ag: 6.5; rCAG bind conf: 26.9; dCAG dye counter: 12.7*

Results for O=C(N[C@@H]1CC[C@H]2SC[C@H](C(=O)O)N2C1=O)OCC1c2ccccc2-c2ccccc21 ?
rCAG binder: 25.9

Results for CCCc1cc(=O)[nH]c(SCC(=O)Nc2nc3ccc(OCC)cc3s2)n1 ?
MPTP inh: 0.5; T cell modulator: 343.8; rCAG binder: 49.5*; V-ATPase pH: 0.5; Granule exo inh: -0.4; B2AR ag: 9.2; rCAG bind conf: 40.4*; dCAG dye counter: 12.3*

What do the screens show for `Cc1cccc(S(=O)(=O)NC(=O)C2(C)CCN2C(=O)Cc2ccc(-c3ccccc3)cc2)c1` (stereo not drawn)?
MPTP inh: -0.3; rCAG binder: 52.8*; Granule exo inh: -5.1; rCAG bind conf: 49.0*; dCAG dye counter: 15.0*

Screening data from PubChem.
